Source: PubChem BioAssay
Rows were chosen to be rich in hits. Some 3.5% of all compounds tested hit in one or more screens of this group.
ERAP1 inh – inhibitors of human ERAP1 aminopeptidase. Q9NZ08. recombinant ERAP1, Leu-AMC fluorescence, 60 min. inhibition, % at 10.7 µM. 340,000 compounds, 0.15% hits;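 active means mean replicate inhibition of at least 30%, or all replicates individually reaching that 30% level; inactive means mean below 30% and not every replicate reaching it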;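 further: 0% = neutral control wells and 100% = L-leucinethiol positive control wells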
Cneo AK release – causes C. neoformans cell lysis; AID 651654; 360,000 compounds, 0.2% hits; lysis activity, % at 15 µM; adenylate kinase release luminescence, 4 h; normalised: neutral wells 0, clomiphene wells 100;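 active means mean lysis activity across replicates of at least 80%, whatever share of replicates individually reach that level; inactive means mean lysis activity below 80%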
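Material – log-phase Cryptococcus neoformans yeast cells · Input – 5 × 10^6 yeast cells/mL · Medium – fresh YPD growth medium · Doses – single compound concentration per well · Timing – static 4 h at 37 °C with compound, 1 h detection · Detection – adenylate kinase release luminescence · Read-out – signal increase indicating cell lysis · Control set – Clomiphene as positive lysis control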
FGF22 binding – FGF22 (human) thermal shift binding | Q9HCT0 | recombinant FGF22 thermal shift, SYPRO orange fluorescence; percent of sucrose octasulfate shift, DMSO zero | activity (Tm shift, normalised), % at 9.99 µM | 340,000 compounds, 1.5% hits | AID 651658;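 active means mean Tm shift, scaled 0 neutral to 100 positive control, at about 1.3% or above, every replicate too, limit read from the data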
Target sequence (Q9HCT0 whole entry, looked up): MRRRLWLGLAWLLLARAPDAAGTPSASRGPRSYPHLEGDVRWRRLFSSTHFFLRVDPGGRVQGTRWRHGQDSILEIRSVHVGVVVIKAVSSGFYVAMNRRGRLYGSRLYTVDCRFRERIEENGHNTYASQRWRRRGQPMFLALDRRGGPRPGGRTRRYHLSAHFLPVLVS
Env fusion inh – HIV envelope-mediated fusion inhibition. 360,000 compounds, 1.1% hits. HeLa-JRFL Env/CEM21 cell fusion, luciferase. AID 651610. inhibition, % at 12.3 µM;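 active means mean replicate inhibition score of at least 50 and every replicate individually at or above 50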;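 further: 0% = plate neutral controls and 100% = maraviroc near 300 nM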
rRNA inh HTS – selective bacterial rRNA inhibition in E. coli. GFP signal change (wild-type ribosome), % (concentration not given with the values). 350,000 compounds, 1.6% hits. E. coli WT GFP vs humanized-ribosome RFP mutants, fluorescence, 24 h; active compounds read low; DMSO median 0, no signal -100;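 active means significant combined selectivity score with lowered wild-type GFP, culture density cut under 30%, mutant RFP and density less affected; inactive means any of these conditions unmet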
PGC1a acetyl inh – PGC1a acetylation modulation, inhibitor mode; inhibition, % at 15.6 µM; U2OS PGC1a acetylation, AlphaScreen anti-acetyl-lysine; with virally co-expressed GCN5 acetyltransferase; 350,000 compounds, 0.17% hits;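 active means every replicate shows inhibition of at least 40%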;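 further: 0% = neutral control wells and 100% = positive control wells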
* marks the source's active call; other numbers are inactive results; [ ] = remark or other dose.

What do the screens show for `COc1ccc(C2C(C(=O)N3CCCCC3)c3ccccc3C(=O)N2C)cc1` (stereo not given)?
Cneo AK release: -4; Env fusion inh: -19; PGC1a acetyl inh: 0

How did CCOC(=O)[C@]12CCCC=C1N(Cc1ccccc1)C(=O)[C@H](CC(=O)NCCc1ccccc1OC)C2 do in these assays?
FGF22 binding: 0; Env fusion inh: -6; rRNA inh HTS: -21*

How did Cc1cccc(NC(=O)CN2C(=O)S/C(=C\c3ccc(O)c([N+](=O)[O-])c3)C2=O)c1 do in these assays?
ERAP1 inh: -6; FGF22 binding: 44*; Env fusion inh: -7; rRNA inh HTS: -12; PGC1a acetyl inh: -8

How did CS(=O)(=O)c1ccc(Cl)c(NC(=O)CSc2n[nH]c(N)n2)c1 do in these assays?
ERAP1 inh: 1; Cneo AK release: 1; FGF22 binding: 0; Env fusion inh: 1; rRNA inh HTS: 6; PGC1a acetyl inh: 3

Results for CCCC(=O)Nc1ccc2c(c1)C(=O)N(C)[C@@H]1CC[C@H](CC(=O)O)O[C@H]1CO2 ?
ERAP1 inh: -2; Cneo AK release: 7; FGF22 binding: 0; Env fusion inh: -12[16.7 µM]; rRNA inh HTS: 4; PGC1a acetyl inh: -5

How did O=C(CCNS(=O)(=O)c1ccc(Cl)cc1)OCC(=O)N1CCN(C(=O)c2ccco2)CC1 do in these assays?
ERAP1 inh: 3; FGF22 binding: 13*; Env fusion inh: -19; rRNA inh HTS: 9

What do the screens show for `CCn1cc(C(=O)NCc2cccc(C(F)(F)F)c2)c(=O)c2ccc(C)nc21`?
ERAP1 inh: -1; Cneo AK release: -1; FGF22 binding: 0; Env fusion inh: 8; rRNA inh HTS: -23*; PGC1a acetyl inh: 1

What do the screens show for `O=C(COC(=O)/C=C/c1cccs1)Nc1ccccc1Cl`?
ERAP1 inh: 1; FGF22 binding: 43*; Env fusion inh: 1; rRNA inh HTS: 5

Results for CCN(Cc1ccccc1)C(=O)CSc1ccccc1C(=O)O ?
ERAP1 inh: -3; FGF22 binding: 42; Env fusion inh: -15; rRNA inh HTS: 9

What do the screens show for `Cc1c(Cc2ccc3c(c2)OCO3)sc(NC(=O)C2CC2)c1C(N)=O`?
ERAP1 inh: 1; Cneo AK release: -3; FGF22 binding: 0; Env fusion inh: 6; rRNA inh HTS: -27*; PGC1a acetyl inh: -10

Results for Cc1ccc(/C=N/Nc2ncc(Cl)cc2Cl)s1 ?
ERAP1 inh: 11; FGF22 binding: 0; rRNA inh HTS: -22*; PGC1a acetyl inh: 7

Results for CC1(c2ccccc2)NC(=O)N(CC(=O)Nc2ccc(N3CCOCC3)cc2N2CCOCC2)C1=O (stereo not given) ?
ERAP1 inh: 0; Cneo AK release: 2; FGF22 binding: 0; Env fusion inh: -1; rRNA inh HTS: 5; PGC1a acetyl inh: -4

Results for Cc1noc(C)c1C(=O)OCC(=O)Nc1ccccc1C(=O)NC(C)c1ccccc1 (stereo not given) ?
Cneo AK release: 1; Env fusion inh: -29

What do the screens show for `CCOC(=O)C1=C(CS(=O)(=O)c2ccccc2)NC(=O)NC1c1cccc(OC)c1` (stereo not given)?
ERAP1 inh: -2; FGF22 binding: 44*; Env fusion inh: -3; rRNA inh HTS: 1

How did N=c1c2c(-c3ccccc3)c(-c3ccccc3)n(Cc3ccco3)c2ncn1CCCO do in these assays?
ERAP1 inh: 1; Cneo AK release: 1; FGF22 binding: 0; Env fusion inh: 41; rRNA inh HTS: -52*; PGC1a acetyl inh: -23

How did COc1ccc2cc(-c3[nH]ncc3CN3CCCC3c3nonc3C)ccc2c1 (stereo not given) do in these assays?
ERAP1 inh: -3; Cneo AK release: 0; FGF22 binding: 0; Env fusion inh: -171; rRNA inh HTS: -23*; PGC1a acetyl inh: 6

Results for Cc1cc(/N=C/C=C2\N(C)c3ccccc3C2(C)C)n(CCC#N)n1 ?
Cneo AK release: -2; Env fusion inh: -12; PGC1a acetyl inh: 2
